An excerpt weighted towards active compounds, which were near 2.2% of everything screened.
ERAP1 HTS inh: human ERAP1 aminopeptidase inhibitors, primary screen, biochemical, single point, plate reader; Endoplasmic reticulum aminopeptidase 1 (Homo sapiens), Q9NZ08; recombinant ERAP1, Leu-AMC fluorescence, 60 min; inhibition, % at 10.7 µM; 340,000 tested, 0.15% active; AID 652197, 2013;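 active = mean replicate inhibition of at least 30%, or all replicates individually reaching that 30% level; inactive = mean below 30% and not every replicate reaching it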
FGF22 binding: binders of human FGF22 protein, primary screen, FGF22 synaptogenesis inhibitor project, biophysical, thermal shift, single point; Fibroblast growth factor 22 (Homo sapiens), Q9HCT0; recombinant FGF22 thermal shift, SYPRO orange fluorescence; percent of sucrose octasulfate shift, DMSO zero; activity (Tm shift, normalised), % at 9.99 µM; 340,000 tested, 1.5% active;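 active = mean Tm shift, scaled 0 neutral to 100 positive control, at about 1.3% or above, every replicate too, limit read from the data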
Target sequence (Q9HCT0 whole entry, looked up): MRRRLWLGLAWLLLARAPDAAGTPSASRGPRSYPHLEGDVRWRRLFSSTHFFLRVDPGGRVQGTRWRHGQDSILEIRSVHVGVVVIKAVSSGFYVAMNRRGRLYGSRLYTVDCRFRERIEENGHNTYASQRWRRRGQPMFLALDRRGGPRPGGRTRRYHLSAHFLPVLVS
FN deposit inh: inhibitors of fibronectin matrix deposition, primary screen, AH1F cells, Alexa488-fibronectin fluorescence, plate reader | AH1F fibroblasts, overnight | inhibition, % at 12.6 µM | 350,000 tested, 0.086% active;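 active = mean inhibition across replicates of 30% or more, regardless of how many single replicates reach that level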
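Material: AH1F fibroblast monolayer depositing Alexa488-labelled fibronectin into matrix | Input: 10000 AH1F cells/well | Medium: DMEM plus 2% serum, read in PBS | Reagent: Alexa488-fibronectin, 24 nM final in well | Compound dosing: One dose per compound, pinned | Schedule: 1 h adhesion, overnight exposure | Measured by: Fluorescence at 485 nm excitation, 525 nm emission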
SIRT5 inh: SIRT5 desuccinylase inhibitors, primary screen, biochemical, fluorescence imaging, single point, set 5. 330,000 tested, 1.1% active. AID 652115, 2013. NAD-dependent protein deacylase sirtuin-5, mitochondrial (Homo sapiens), Q9NXA8. inhibition, % at 15 µM. Purified SirT5, succinyl-peptide AMC, trypsin-coupled fluorescence; in the data active = inhibition above about 15%
PGC1a acetyl inh: inhibitors of PGC1a acetylation signal, primary screen, cell-based, U2OS, AlphaScreen, inhibitor mode. AlphaScreen anti-acetyl-lysine; with virally co-expressed GCN5 acetyltransferase. inhibition, % at 15.6 µM. 350,000 tested, 0.17% active. AID 651687, 2012;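 active = every replicate shows inhibition of at least 40%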
Hits are given with their value; 0 = inactive; - = no result shown.

SMILES	ERAP1 HTS inh	FGF22 binding	FN deposit inh	SIRT5 inh	PGC1a acetyl inh
FC(F)(F)c1cccc(NC(=S)N2CCN(c3ccccn3)CC2)c1	0	44	0	0	-
COc1ccc(/C=N/NC(=O)c2ccc(COc3cccc4cccnc34)cc2)cc1OC	0	43	-	0	0
COc1ccc(CN2C[C@@H](O)COC[C@H]3O[C@@H](CC(=O)N(C)C)CC[C@@H]32)cc1	0	0	0	0	0
C[C@H]1CN([C@@H](C)CO)C(=O)c2cc(-c3ccccc3)cnc2O[C@@H]1CN(C)C(=O)NC1CCCC1	0	0	0	0	0
CCOc1ccccc1OCC(=O)NCCc1ccc(S(N)(=O)=O)cc1	0	43.4	0	0	0
CCCc1nc(NCCCOCC)c2nnn(Cc3ccccc3)c2n1	0	0	0	17	0
CON(C)C(=O)CC(CNC(=O)OC(C)(C)C)c1ccc(Cl)cc1 (stereo not given)	0	0	0	21	-
CC(C)=CCN1CCN(Cc2cnc(N3CCCC3)s2)CC1CCO (stereo not given)	0	0	0	0	0
COc1cc(NC(=O)Nc2ccc3c(c2)OCO3)cc(OC)c1OC	0	43	0	0	-
O=C(N/C(=C/c1cccs1)C(=O)N1CCOCC1)c1ccccc1	0	44.0	0	0	-
COc1ccc(C(=O)NCCN2CCOCC2)c(OC)c1OC	0	0	0	0	0
CCc1cc(-c2n[nH]c(C)c2-c2nc3ccccc3n2C)c(O)cc1O	0	0	0	0	0
CON(C)C(=O)CC(CN(Cc1ccccc1)C(=O)OC(C)(C)C)c1ccc(Cl)cc1 (stereo not given)	0	0	0	0	-
C[C@@H]1CN([C@H](C)CO)C(=O)Cc2cc(NC(=O)C3CC3)ccc2O[C@@H]1CN(C)Cc1ccccc1	0	0	-	99	-
Cc1ncccc1C(=O)N1CCCC(C(=O)c2ccc3c4c(cccc24)CC3)C1 (stereo not given)	0	43	0	0	-
CCOC(=O)n1c(=O)n(C)c2ccc(Cl)cc21	0	0	0	20	0
O=C(C[C@@H]1CC[C@@H]2[C@H](COC[C@H](O)CN2Cc2ccc(Oc3ccccc3)cc2)O1)Nc1nccs1	0	0	0	0	0
FC(F)(F)c1cccc(-c2noc(CN3CCOCC3)n2)c1	-	-	0	-	0
CSc1ccccc1NC(=O)CO/N=C(\C)c1cc2ccccc2o1	0	0	0	0	-
O=C(N/N=C/c1c[nH]c2ccc(Br)cc12)c1ccncc1	-	-	0	-	-
O=c1cc(-c2ccc([N+](=O)[O-])cc2)c2ccc(O)cc2o1	0	44.7	0	0	0
CC(=O)NS(=O)(=O)c1ccc(NC(=S)NC(=O)C2CCC2)cc1	0	0	-	0	-
CCCNC(=O)C1(C)CCN(C(=O)C2(c3ccc(Cl)cc3)CCCC2)C1 (stereo not given)	0	0	0	-	0
COc1ccccc1-c1cnc2c(c1)C(=O)N([C@@H](C)CO)C[C@@H](C)[C@H](CN(C)C(=O)c1ccncc1)O2	0	0	0	0	0
CC(NC(=O)c1ccccc1)C(=O)N/N=C/c1cccc([N+](=O)[O-])c1 (stereo not given)	0	43	0	0	-
SMILES	ERAP1 HTS inh	FGF22 binding	FN deposit inh	SIRT5 inh	PGC1a acetyl inh
COC(=O)c1cccc(N(C(=O)c2ccco2)C(C(=O)NC2CCCC2)c2ccc(N3CCOCC3)cc2)c1 (stereo not given)	0	0	0	0	0
CN(CCOC(=O)c1ccccc1)Cc1ccccc1	-	-	0	-	-
O=C(Cc1c(F)cccc1Cl)NCCN1CCOCC1	0	43	0	0	-
COc1ccc(C(=O)C2CCCN(C(=O)Cc3c(C)noc3C)C2)cc1OC (stereo not given)	0	43	0	0	0
O=C(CCSc1ccccc1)N1CCCC1	0	44	0	0	-
O=C(C[C@H]1CC[C@H]2[C@@H](COC[C@@H](O)CN2C(=O)Nc2ccc(Cl)c(Cl)c2)O1)NCc1ccc(Cl)c(Cl)c1	0	1.3	0	0	0
